ChEMBL document CHEMBL1122554, “Synthesis and antitumor activity of tropolone derivatives” (1984)
Converted amounts (≈) assume the structure as drawn.

Test system: Mus musculus
Experiment: In vivo antitumor activity was measured in mice (P388 leukemia) at dose 0.3 mg/kg after intraperitoneal administration
Assay type: functional
Details: not given
How it was run: (§1)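 Groups of six CDF1 mice were inoculated ip with 10⁶ P388 leukemia cells. Ip drug dosing began 24 h later, given once daily for 1 and 5 days. %T/C = median survival time of the treated group ÷ median survival time of the tumor control group × 100.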

| SMILES | T/C [%] |
| --- | --- |
| COc1cc2c(c(OC)c1OC)-c1ccc(OC)c(=O)cc1[C@@H](NC(C)=O)CC2 [COLCHICINE] | 142 |

Test system: Mus musculus
Experiment: In vivo antitumor activity was measured in mice (P388 leukemia) at dose 5 mg/kg after intraperitoneal administration
Assay type: functional
Details: not given
How it was run: as §1

| SMILES | T/C [%] |
| --- | --- |
| Cc1ccc(C(c2ccc(C(C)C)cc(=O)c2O)c2ccc(C(C)C)cc(=O)c2O)cc1 | 147 |
| COc1ccc(C(c2ccc(C(C)C)cc(=O)c2O)c2ccc(C(C)C)cc(=O)c2O)cc1OC | 156 |
| CC(C)c1ccc(C(c2ccc(Cl)cc2)c2ccc(C(C)C)cc(=O)c2O)c(O)c(=O)c1 | 141 |
| Cc1ccccc1C(c1ccc(C(C)C)cc(=O)c1O)c1ccc(C(C)C)cc(=O)c1O | 156 |
| COc1ccc(C(c2cc(C(C)C)ccc(=O)c2O)c2cc(C(C)C)ccc(=O)c2O)cc1 | 156 |
| COc1cccc(C(c2ccc(C(C)C)cc(=O)c2O)c2ccc(C(C)C)cc(=O)c2O)c1 | 134 |
| COc1ccccc1C(c1ccc(C(C)C)cc(=O)c1O)c1ccc(C(C)C)cc(=O)c1O | 151 |
| CC(C)c1ccc(C(c2ccc(N(C)C)cc2)c2ccc(C(C)C)cc(=O)c2O)c(O)c(=O)c1 | 173 |

Test system: Mus musculus
Experiment: In vivo antitumor activity was measured in mice (P388 leukemia) at dose 2.5 mg/kg after intraperitoneal administration
Assay type: functional
Details: not given
How it was run: as §1

| SMILES | T/C [%] |
| --- | --- |
| COc1ccc(C(c2ccc(C(C)C)cc(=O)c2O)c2ccc(C(C)C)cc(=O)c2O)cc1OC | 137 |
| Cc1ccccc1C(c1ccc(C(C)C)cc(=O)c1O)c1ccc(C(C)C)cc(=O)c1O | 137 |
| COc1ccc(C(c2ccc(C(C)C)cc(=O)c2O)c2ccc(C(C)C)cc(=O)c2O)cc1 | 134 |
| COc1cccc(C(c2ccc(C(C)C)cc(=O)c2O)c2ccc(C(C)C)cc(=O)c2O)c1 | 142 |
| CC(C)c1ccc(C(c2ccccc2)c2ccc(C(C)C)cc(=O)c2O)c(O)c(=O)c1 | 150 |

Test system: Mus musculus
Experiment: IIn vivo %T/C was measured in mice (P388 leukemia) at dose 10 mg/kg after intraperitoneal administration
Assay type: functional
Details: not given
How it was run: as §1

| SMILES | T/C [%] |
| --- | --- |
| COc1ccccc1C(c1ccc(C(C)C)cc(=O)c1O)c1ccc(C(C)C)cc(=O)c1O | 162 |

Test system: Mus musculus
Experiment: In vivo antitumor activity was measured in mice (P388 leukemia) at dose 100 mg/kg after intraperitoneal administration
Assay type: functional
Details: not given
How it was run: as §1

| SMILES | T/C [%] |
| --- | --- |
| CC(C)c1ccc(C(c2ccccc2)c2ccccc2)c(O)c(=O)c1 | 119 |
| CCOC(c1ccc(Cl)cc1)c1ccc(C(C)C)cc(=O)c1O (stereo not given) | 99 |

Test system: Mus musculus
Experiment: In vivo antitumor activity was measured in mice (P388 leukemia) at dose 1.3 mg/kg after intraperitoneal administration
Assay type: functional
Details: not given
How it was run: as §1

| SMILES | T/C [%] |
| --- | --- |
| CC(C)c1ccc(C(c2ccccc2)c2ccc(C(C)C)cc(=O)c2O)c(O)c(=O)c1 | 132 |

Test system: Mus musculus
Experiment: In vivo antitumor activity was measured in mice (P388 leukemia) at dose 10 mg/kg after intraperitoneal administration
Assay type: functional
Details: not given
How it was run: as §1

| SMILES | T/C [%] |
| --- | --- |
| COc1ccc(C(c2ccc(C(C)C)cc(=O)c2O)c2ccc(C(C)C)cc(=O)c2O)cc1OC | 158 |
| COc1cccc(C(c2ccc(C(C)C)cc(=O)c2O)c2ccc(C(C)C)cc(=O)c2O)c1 | 134 |
| CC(C)c1ccc(C(c2ccc(N(C)C)cc2)c2ccc(C(C)C)cc(=O)c2O)c(O)c(=O)c1 | 177 |

Test system: Mus musculus
Experiment: In vivo antitumor activity was measured in mice (P388 leukemia) at dose 1 mg/kg after intraperitoneal administration
Assay type: functional
Details: not given
How it was run: as §1

| SMILES | T/C [%] |
| --- | --- |
| COc1cc2c(c(OC)c1OC)-c1ccc(OC)c(=O)cc1[C@@H](NC(C)=O)CC2 [COLCHICINE] | 166 |

Test system: Mus musculus
Experiment: In vivo antitumor activity was measured in mice (P388 leukemia) at dose 20 mg/kg after intraperitoneal administration
Assay type: functional
Details: not given
How it was run: as §1

| SMILES | T/C [%] |
| --- | --- |
| Cc1ccccc1C(c1ccc(C(C)C)cc(=O)c1O)c1ccc(C(C)C)cc(=O)c1O | 158 |
| COc1ccccc1C(c1ccc(C(C)C)cc(=O)c1O)c1ccc(C(C)C)cc(=O)c1O | 0 |

Test system: Mus musculus
Experiment: In vivo antitumor activity was measured in mice (P388 leukemia) at dose 0.5 mg/kg after intraperitoneal administration
Assay type: functional
Details: not given
How it was run: as §1

| SMILES | T/C [%] |
| --- | --- |
| COc1cc2c(c(OC)c1OC)-c1ccc(OC)c(=O)cc1[C@@H](NC(C)=O)CC2 [COLCHICINE] | 160 |

Test system: Mus musculus
Experiment: In vivo antitumor activity was measured in mice (P388 leukemia) at dose 400 mg/kg after intraperitoneal administration
Assay type: functional
Details: not given
How it was run: as §1

| SMILES | T/C [%] |
| --- | --- |
| CCOC(c1ccc(Cl)cc1)c1ccc(C(C)C)cc(=O)c1O (stereo not given) | 0 |

Test system: Mus musculus
Experiment: In vivo antitumor activity was measured in mice (P388 leukemia) at dose 0.6 mg/kg after intraperitoneal administration
Assay type: functional
Details: not given
How it was run: as §1

| SMILES | T/C [%] |
| --- | --- |
| COc1ccc(C(c2ccc(C(C)C)cc(=O)c2O)c2ccc(C(C)C)cc(=O)c2O)cc1 | 127 |

Test system: KB
Experiment: In vitro inhibitory activity against growth of KB cells derived from human epidermoid carcinoma of the mouth
Assay type: functional
Details: not given
How it was run: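 KB human epidermoid carcinoma cells grown at 37 °C in 5% CO2–95% air and seeded at 2100 cells/cm². After 24 h the medium was changed and graded drug (0.3–100 µg/mL) added, two dishes per concentration. After 48 h of exposure, cells were trypsinized and counted by Coulter counter. IC50 was read from a plot of log concentration vs. growth rate (% of control).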

| SMILES | ID50 [nM] |
| --- | --- |
| CC(C)c1ccc(C(c2ccccc2)c2ccccc2)c(O)c(=O)c1 | 4200 |
| CCOC(c1ccc(Cl)cc1)c1ccc(C(C)C)cc(=O)c1O (stereo not given) | 900 |
| Cc1ccc(C(c2ccc(C(C)C)cc(=O)c2O)c2ccc(C(C)C)cc(=O)c2O)cc1 | 3400 |
| COc1ccc(C(c2ccc(C(C)C)cc(=O)c2O)c2ccc(C(C)C)cc(=O)c2O)cc1OC | 600 |
| CC(C)c1ccc(C(c2ccc(Cl)cc2)c2ccc(C(C)C)cc(=O)c2O)c(O)c(=O)c1 | 4400 |
| COc1ccc(C(c2ccc(C(C)C)cc(=O)c2O)c2ccc(C(C)C)cc(=O)c2O)cc1 | 1100 |
| COc1ccc(C(c2cc(C(C)C)ccc(=O)c2O)c2cc(C(C)C)ccc(=O)c2O)cc1 | 600 |
| COc1cccc(C(c2ccc(C(C)C)cc(=O)c2O)c2ccc(C(C)C)cc(=O)c2O)c1 | 2400 |
| CC(C)c1ccc(C(c2ccc(N(C)C)cc2)c2ccc(C(C)C)cc(=O)c2O)c(O)c(=O)c1 | 1500 |
| CC(C)c1ccc(C(c2ccccc2)c2ccc(C(C)C)cc(=O)c2O)c(O)c(=O)c1 | 700 |
| COc1cc2c(c(OC)c1OC)-c1ccc(OC)c(=O)cc1[C@@H](NC(C)=O)CC2 [COLCHICINE] | 6000 |

Same assay, conditions: Homo sapiens, KB; read-out: ID50 (the source's name)

| SMILES | IC50 [µg/mL] |
| --- | --- |
| CC(C)c1ccc(C(c2ccccc2)c2ccccc2)c(O)c(=O)c1 | 1.4 (≈ 4.24 µM) |
| CCOC(c1ccc(Cl)cc1)c1ccc(C(C)C)cc(=O)c1O (stereo not given) | 0.3 (≈ 0.901 µM) |
| Cc1ccc(C(c2ccc(C(C)C)cc(=O)c2O)c2ccc(C(C)C)cc(=O)c2O)cc1 | 1.5 (≈ 3.48 µM) |
| COc1ccc(C(c2ccc(C(C)C)cc(=O)c2O)c2ccc(C(C)C)cc(=O)c2O)cc1OC | 0.3 (≈ 0.629 µM) |
| CC(C)c1ccc(C(c2ccc(Cl)cc2)c2ccc(C(C)C)cc(=O)c2O)c(O)c(=O)c1 | 2 (≈ 4.43 µM) |
| COc1ccc(C(c2ccc(C(C)C)cc(=O)c2O)c2ccc(C(C)C)cc(=O)c2O)cc1 | 0.5 (≈ 1.12 µM) |
| COc1ccc(C(c2cc(C(C)C)ccc(=O)c2O)c2cc(C(C)C)ccc(=O)c2O)cc1 | 0.3 (≈ 0.672 µM) |
| COc1cccc(C(c2ccc(C(C)C)cc(=O)c2O)c2ccc(C(C)C)cc(=O)c2O)c1 | 1.1 (≈ 2.46 µM) |
| CC(C)c1ccc(C(c2ccc(N(C)C)cc2)c2ccc(C(C)C)cc(=O)c2O)c(O)c(=O)c1 | 0.7 (≈ 1.52 µM) |
| CC(C)c1ccc(C(c2ccccc2)c2ccc(C(C)C)cc(=O)c2O)c(O)c(=O)c1 | 0.3 (≈ 0.72 µM) |
| COc1cc2c(c(OC)c1OC)-c1ccc(OC)c(=O)cc1[C@@H](NC(C)=O)CC2 [COLCHICINE] | 2.2 (≈ 5.51 µM) |

Test system: Mus musculus
Experiment: In vivo antitumor activity was measured in mice (P388 leukemia) at dose 200 mg/kg after intraperitoneal administration
Assay type: functional
Details: not given
How it was run: as §1

| SMILES | T/C [%] |
| --- | --- |
| CCOC(c1ccc(Cl)cc1)c1ccc(C(C)C)cc(=O)c1O (stereo not given) | 109 |
